Test [1] deals with L929. Nature of the test: Compound was evaluated for cellular toxicity by [3H]thymidine incorporation into DNA of uninfected L-929 cells after 36h exposure. It is filed as functional, Mus musculus. On the set-up: concentration or dose not given beside the values. In a few lines: (§1)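 Uninfected mouse L-929 monolayers (2.5 × 10^6 cells/60-mm dish) exposed to 10 µM compound or no drug in serum-free KU-1 medium for 36 or 72 h. Then pulsed with [3H]thymidine. Cells trypsinized, precipitated in 10% TCA at 4 °C, and precipitates collected on glass-fibre filters. Filters solubilized and counted by liquid scintillation. Incorporation expressed as percent of untreated controls.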
In general terms: Uptake of a labelled nucleoside into DNA is a usual measure of proliferation.

Test [2] concerns L929. As to the kind of experiment: Ability to inhibit Vaccinia virus plaque formation after 72 hr in monolayer cultures of mouse L-929 cells. The class given is functional. Also on record: concentration or dose not given beside the values.
The subject of test [3] is L929. As to the kind of experiment: Compound was evaluated for cellular toxicity by [3H]thymidine incorporation into DNA of uninfected L-929 cells after 72 hr exposure. It is filed as functional, Mus musculus. On the set-up: concentration or dose not given beside the values. The gist of the method:
as §1

Test [4] deals with Adenosylhomocysteinase (Bos taurus) (UniProt Q3MHL4). As to the kind of experiment: Evaluated for the inhibition of bovine liver S-adenosyl-homocysteine hydrolase at concentration 2.0 mM.
Adenosylhomocysteinase (Bos taurus), sequence (Q3MHL4 whole entry, looked up): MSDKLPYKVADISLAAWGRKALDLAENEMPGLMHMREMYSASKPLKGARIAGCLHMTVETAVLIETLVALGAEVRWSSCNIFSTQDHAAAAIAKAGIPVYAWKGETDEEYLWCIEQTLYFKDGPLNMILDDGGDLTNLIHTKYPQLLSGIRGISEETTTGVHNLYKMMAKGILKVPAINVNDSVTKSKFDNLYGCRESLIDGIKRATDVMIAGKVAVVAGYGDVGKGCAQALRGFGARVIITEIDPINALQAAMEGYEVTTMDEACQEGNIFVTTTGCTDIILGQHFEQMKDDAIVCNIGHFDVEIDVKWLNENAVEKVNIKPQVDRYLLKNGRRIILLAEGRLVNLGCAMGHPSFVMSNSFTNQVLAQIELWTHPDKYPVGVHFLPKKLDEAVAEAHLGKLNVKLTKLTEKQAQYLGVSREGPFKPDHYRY

Take `Nc1nccc2c1ncn2CCCCO`: the Control with L929 [1] is given as 102%; in the test on L929 [3], 110%. In the test with L929 [2], the Inhibition – broadly, the share of the control response that was lost under treatment – is on record as 51%. Besides, in test [4], the inhibition (as a rule, the percentage by which the read-out fell short of the control) is 12%.

As for `Nc1nccc2c1ncn2[C@@H]1C[C@H](CO)[C@@H](O)[C@H]1O` [3-DEAZAARISTEROMYCIN A], the Control with L929 [1] is 86%; in the test on L929 [3], 246%. Also, the Inhibition in the test with L929 [2] is recorded as 95%.

Regarding `Nc1nccc2c1ncn2CC(O)CO` (centres undefined), the Control amounted to 88% in the test on L929 [1] and 138% in the test with L929 [3]. Also, the Inhibition with L929 [2] is given as 53%. In test [4], the inhibition worked out at 95%.

Turning to `Nc1nccc2c1ncn2C(CO)CCCO` (centres undefined), the results for the Control in the test on L929 [1] and in the test on L929 [3] were 91% and 140%, respectively. The compound further yielded an Inhibition in the test with L929 [2] of 27%. The inhibition in test [4] is 50%.

With `Nc1nccc2c1ncn2CCO`, the Control was 95% with L929 [1] and 113% with L929 [3]. This compound registered an Inhibition with L929 [2] of 33%. In test [4], the inhibition was determined as 27%.

(Values after ChEMBL document CHEMBL1123111, “Potential inhibitors of S-adenosylmethionine-dependent methyltransferases. 8. Molecular dissections of carbocyclic 3-deazaadenosine as inhibitors of S-adenosylhomocysteine hydrolase” (1985).)
